# Most compounds without a hit are left out; they make up all but 5.7% or so of the library.
# Mdm2 MdmX PPI: human Mdm2/MdmX binding inhibition | O15151+Q00987 | SaOS-2 split-luciferase Mdm2/MdmX complementation, luminescence | inhibition, % at 8 µM | actives 3% (n = 330,000);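 active = inhibition of at least 50% at 8 µM in the primary screen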
# Target sequence (O15151 whole entry, looked up): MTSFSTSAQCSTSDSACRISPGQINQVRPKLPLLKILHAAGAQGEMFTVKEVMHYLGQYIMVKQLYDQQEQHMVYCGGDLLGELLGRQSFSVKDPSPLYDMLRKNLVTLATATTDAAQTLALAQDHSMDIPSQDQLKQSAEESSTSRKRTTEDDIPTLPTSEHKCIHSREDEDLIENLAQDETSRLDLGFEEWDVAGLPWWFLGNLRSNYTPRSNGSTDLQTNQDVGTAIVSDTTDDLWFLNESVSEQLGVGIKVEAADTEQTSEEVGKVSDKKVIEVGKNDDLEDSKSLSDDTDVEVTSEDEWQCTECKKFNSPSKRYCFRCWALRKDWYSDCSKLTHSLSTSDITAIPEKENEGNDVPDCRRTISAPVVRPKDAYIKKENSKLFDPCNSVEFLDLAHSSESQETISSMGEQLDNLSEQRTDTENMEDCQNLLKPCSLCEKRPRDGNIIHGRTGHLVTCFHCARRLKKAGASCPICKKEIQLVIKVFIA
# Target sequence (Q00987 whole entry, looked up): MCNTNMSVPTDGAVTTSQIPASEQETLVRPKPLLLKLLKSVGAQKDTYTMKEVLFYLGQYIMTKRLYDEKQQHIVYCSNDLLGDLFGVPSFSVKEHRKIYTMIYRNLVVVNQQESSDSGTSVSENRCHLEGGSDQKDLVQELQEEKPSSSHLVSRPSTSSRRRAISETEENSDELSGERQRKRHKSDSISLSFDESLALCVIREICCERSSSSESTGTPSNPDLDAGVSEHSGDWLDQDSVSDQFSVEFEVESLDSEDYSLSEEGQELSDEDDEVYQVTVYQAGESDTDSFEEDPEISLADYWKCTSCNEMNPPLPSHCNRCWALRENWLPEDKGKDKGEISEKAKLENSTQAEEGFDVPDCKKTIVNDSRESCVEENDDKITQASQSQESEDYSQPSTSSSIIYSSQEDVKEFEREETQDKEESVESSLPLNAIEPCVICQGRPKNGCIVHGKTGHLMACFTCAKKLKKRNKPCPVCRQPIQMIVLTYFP
# Calb FLC: affects C. albicans growth with fluconazole; C. albicans CaCi-2 (fluconazole-resistant clinical isolate) + fluconazole, Alamar Blue growth, 48 h; growth inhibition, % (no concentration beside the values); actives 0.57% (n = 300,000);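 active = growth inhibition above about 58% in most replicates, limit read from the data, passing the limit was not always enough; inconclusive = exactly half the replicates above a set limit; inactive = most replicates below a set limit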;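 note: all wells also contain fluconazole at 8 µg/ml as a sub-toxic cotreatment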
# CSC inhib: cancer stem cell inhibition; cancer stem cell-like cells viability, luminescence; inhibition, % at 7.5 µM; AID 2717; actives 1.1% (n = 300,000); in the data active = inhibition above about 75%; inconclusive = no clear call, values can overlap the other calls; tested in HMLE shEcad cells
# SKKanGAS inh: SKKanGAS growth inhibition | inhibition, % at 7.5 µM | S. pyogenes SKKanGAS, kanamycin growth, BacTiter-Glo, 6 h | actives 1.3% (n = 300,000);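 active = mean replicate score, as percent of positive control median, at least 50; inconclusive = mean below 50 but one replicate at or above 50; inactive = mean and every replicate below 50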;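 note: strain carries kanamycin resistance gene driven by streptokinase promoter and grows in 40 µg/ml kanamycin; loss of luminescence reflects streptokinase promoter inhibition or plain growth inhibition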
# T cruzi inh: blocks replication of Trypanosoma cruzi; inhibition, % (concentration not given with the values); T. cruzi beta-gal in NIH3T3, luminescence, 90 h; actives 1.4% (n = 300,000);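 active = mean inhibition across valid replicates above about 55%, limit read from the data; inconclusive = mean below that limit but half or more replicates reach it; inactive = mean below it, under half of replicates reach it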;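 note: signal also drops with host cell toxicity which is not excluded here; higher percent means less beta-gal luminescence so fewer parasites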
#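 Test system: β-gal T. cruzi (Tulahuen C4) inside NIH/3T3 cells / Quantity: 5,000 cells/well / Measured by: luminescence from GalScreen with 0.05% NP40, read after 60 min / Medium: DMEM plus 2% FBS / Measure: parasite load inhibition, % / Reagent: Tulahuen C4 trypomastigotes, 5000/well / Schedule: co-culture of at least 90 h after 3 h attachment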
# Beta apoptosis: blocks beta cell apoptosis | protection from apoptosis, % (test concentration not listed) | INS-1E cytokine-induced death, ATP luminescence, 48 h; percent of positive-control rescue, neutral wells zero | actives 0.8% (n = 300,000);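 active = Every replicate reaches about 75%, or at least half do and their mean reaches it too, limit read from the data; inconclusive = At least half of replicates reach the limit but their mean does not; inactive = Under half of replicates reach the limit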;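 note: higher means more ATP so stronger rescue from cytokine killing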
# Numbers stand for hits; i = inactive; ? = inconclusive; nt = not tested or not shown; ! = not confirmed by another sample.
SMILES,Mdm2 MdmX PPI,Calb FLC,CSC inhib,SKKanGAS inh,T cruzi inh,Beta apoptosis
COc1ccc(Cn2c(=S)[nH]c3ccccc3c2=O)cc1,i,i,i,i,i,i
C/C(N)=C(/C#N)C(=O)CSc1nc(-c2ccccc2)c(-c2ccccc2)o1,i,i,i,i,59,nt
O=C(CCCN1C(=O)/C(=C/c2ccco2)SC1=S)Nc1ccccc1C(=O)O,i,i,i,i,i,i
CCOc1ccc(NC(=O)CCN2C(=O)c3ccccc3C2=O)cc1,i,i,i,nt,i,i
O=C(NCc1ccco1)c1sc(=S)n2c1[nH]c(=O)c1ccccc12,i,93,i,i,i,i
CN1C(c2ccccc2)CC(=NO)CC1c1ccccc1 (configuration not stated),i,i,i,i,i,nt
CSc1nc(NCc2ccccc2)c2c3c(sc2n1)CN(C)CC3,i,i,i,i,55,i
COc1ccc(-c2csc(NS(=O)(=O)c3ccc([N+](=O)[O-])cc3)n2)cc1,i,i,i,i,i,i
O=C(Nc1nc(-c2ccccn2)cs1)c1ccc(Br)s1,i,93,97,i,i,85
c1csc(-c2nc3c4ccccc4c4ccccc4c3[nH]2)c1,i,i,i,i,i,i
Cc1ccc2nc3c(cc(S(=O)(=O)c4ccccc4)c(=N)n3Cc3ccco3)c(=O)n2c1,i,i,i,i,63,i
CN1CCc2c(sc3nc(SCC(N)=O)n(-c4ccc(Cl)cc4)c(=O)c23)C1,i,101,nt,i,i,nt
O=C(COC(=O)c1ccc(S(=O)(=O)C(F)F)cc1)NC(=O)NC1CCCCC1,i,i,i,i,i,i
Cc1ccc(C(=O)OCC(=O)NC2CCCC2)cc1C,i,i,i,i,i,i
Cc1nn(-c2ccccc2)c2sc(-c3n[nH]c(=S)o3)cc12,i,i,i,80,i,i
Nc1ccc2ncccc2c1N,nt,nt,i,nt,nt,i
FC(F)(F)c1cccc(NC(=S)NC(c2ccccc2)c2ccccc2)c1,nt,i,i,i,60,i
Cc1nnc(SCC2=C(C(=O)O)N3C(=O)[C@@H](NC(=O)Cn4cnnn4)[C@H]3SC2)s1,i,i,i,105!,i,nt
Cc1sc2ncnc(N3CCC(C(=O)N(C)CC(=O)Nc4ccccc4Cl)CC3)c2c1C,i,i,i,i,i,i
CCOC(=O)C1(CCOc2ccccc2)CCN(Cc2ccc3nonc3c2)CC1,i,i,i,i,67,i
CCOC(=O)C1(CCOc2ccccc2)CCN(Cc2cc(OC)c3c(c2)OCO3)CC1,i,?,i,i,60,i
C=CCOc1ccc(C2/C(=C(\O)c3ccc4c(c3)CC(C)O4)C(=O)C(=O)N2CCN2CCOCC2)cc1OCC (configuration not stated),i,nt,i,i,i,i
C=CCn1c(O)c(N=NC(=S)Nc2ccc(OC)cc2)c2ccccc21,nt,108,i,56,i,i
Cc1nn(Cc2ccc(F)cc2)c(Cl)c1/C=N/NC(=O)c1ccccc1,i,?,i,i,66,i
CN(/N=C/c1ccc([N+](=O)[O-])o1)c1ccccc1,i,i,i,i,60,i
SMILES,Mdm2 MdmX PPI,Calb FLC,CSC inhib,SKKanGAS inh,T cruzi inh,Beta apoptosis
NC(N)=NS(=O)(=O)c1ccc(N/C=C/C(=O)c2ccc(Cl)c(Cl)c2)cc1,i,i,i,i,i,i
O=c1[nH]c(NCCCO)nc2c1C1(CCCC1)Cc1ccccc1-2,i,i,i,i,i,104
CC(=O)N1c2ccc3ccccc3c2C2C=CCC2C1c1ccc(Br)cc1 (configuration not stated),nt,nt,i,nt,nt,i
CCCCSc1nc2sc3c(c2c(=O)n1-c1ccc(OC)cc1)CCN(C)C3,i,i,nt,i,i,nt
COc1cc(/C=N/NC(=O)/C(=C/c2ccccc2)CCO)ccc1O,i,i,i,i,i,i
Cc1c(NC(=O)COC(=O)CCc2c[nH]c3ccccc23)c(=O)n(-c2ccccc2)n1C,i,i,i,i,i,i
CCC(C)c1ccc(NC(=O)COc2c(F)c(F)c(C(F)(F)F)c(F)c2F)cc1 (configuration not stated),i,i,i,67,i,i
COc1cc(/C=C(/C#N)c2ccc(C)cc2)ccc1Oc1ccc([N+](=O)[O-])cn1,i,i,i,i,71,i
CCCCOP(=O)(c1ccc(N(C)C)cc1)C(O)c1ccccc1F (configuration not stated),i,95,i,i,i,i
O=S(=O)(c1ccc2c(c1)OCCO2)N1CCN(c2ncnc3sccc23)CC1,i,?,i,i,i,80.9
COc1ccc2[nH]c(C)cc(=O)c2c1,i,?,i,i,i,i
O=C1[C@H]2[C@@H](c3ccc(Cl)cc3)N3C(=O)N(c4cccc(F)c4)C(=O)[C@@]3(Cc3ccc(Cl)cc3)[C@H]2C(=O)N1C1CCCCC1,i,i,i,i,61,i
O=C(Nc1cccc(S(=O)(=O)N2CCOCC2)c1)C1=NN(c2ccccc2)C(=O)CC1,i,i,i,i,i,i
Cc1ccc(-n2nnnc2-c2cnc3ccc(Cl)cc3c2-c2ccccc2)cc1,i,i,i,i,i,i
C=CCn1c(O)c(N=Nc2ccccc2O)c2ccccc21,i,nt,96,nt,nt,i
O=c1cc(-c2ccc(O)cc2)oc2c(-c3c(O)cc(O)c4c(=O)cc(-c5ccc(O)cc5)oc34)c(O)cc(O)c12,i,nt,nt,nt,nt,nt
OCCN=Cc1c(O)[nH]c2ccccc12,i,i,i,i,i,i
S=C(NCCc1ccccc1)N1CCn2cccc2C1c1cccnc1 (configuration not stated),i,i,i,i,68,i
Cc1ccc(CN2CCC(c3cc(-c4cccs4)n[nH]3)CC2)cc1,i,i,i,i,?,i
CCn1c(CCNC(=O)c2cccs2)n[nH]c1=S,i,i,i,i,i,i
